Where a SMILES comes first, the peptide text is derived from it. [ ]: non-standard residue; d: D form. Aib = CC(C)(N)C(=O)O

This note sets out measurements from publication PMC3986664 (Molecular Metabolism, 2014).

Data set [1] can be described thus: Measure of maximum solubility. Format: physicochemical. As to conditions: pH 7.4, 10 mM Tris, 4 °C, 48 h, saturated solution, UV 280 nm, single point. Put shortly: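 Saturated peptide solutions made in 10 mM Tris base, pH adjusted to 7.4, held 48 h at 4 °C and at ambient temperature, then pH re-measured. Serially diluted until no visible precipitate and UV absorbance became linear.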

Data set [2] is described as follows: Long-term stability study, alkaline RP-HPLC. Format: physicochemical.

Regarding `CSCC[C@H](NC(=O)[C@H](CC(C)C)NC(=O)[C@H](Cc1c[nH]c2ccccc12)NC(=O)[C@H](CCC(N)=O)NC(=O)[C@@H](NC(=O)[C@H](Cc1ccccc1)NC(=O)[C@H](CC(=O)O)NC(=O)[C@H](CCC(N)=O)NC(=O)[C@H](C)NC(=O)[C@H](CCCNC(=N)N)NC(=O)[C@H](CCCNC(=N)N)NC(=O)[C@H](CO)NC(=O)[C@H](CC(=O)O)NC(=O)[C@H](CC(C)C)NC(=O)[C@H](Cc1ccc(O)cc1)NC(=O)[C@H](CCCCN)NC(=O)[C@H](CO)NC(=O)[C@H](Cc1ccc(O)cc1)NC(=O)[C@H](CC(=O)O)NC(=O)[C@H](CO)NC(=O)[C@@H](NC(=O)[C@H](Cc1ccccc1)NC(=O)[C@@H](NC(=O)CNC(=O)[C@H](CCC(N)=O)NC(=O)[C@H](CO)NC(=O)[C@@H](N)Cc1c[nH]cn1)[C@@H](C)O)[C@@H](C)O)C(C)C)C(=O)N[C@@H](CC(=O)O)C(=O)N[C@@H](CCC(=O)O)C(=O)O` [Asp28,Glu29], the “Apparent solubility relative to Asp28” value in data set [1] was “doubling in apparent peptide solubility”.

Regarding `CSCC[C@H](NC(=O)[C@H](CC(C)C)NC(=O)[C@H](Cc1c[nH]c2ccccc12)NC(=O)[C@H](CCC(N)=O)NC(=O)[C@@H](NC(=O)[C@H](Cc1ccccc1)NC(=O)[C@H](CC(=O)O)NC(=O)[C@H](CCC(N)=O)NC(=O)[C@H](C)NC(=O)[C@H](CCCNC(=N)N)NC(=O)[C@H](CCCNC(=N)N)NC(=O)C(C)(C)NC(=O)[C@H](CC(=O)O)NC(=O)[C@H](CC(C)C)NC(=O)[C@H](Cc1ccc(O)cc1)NC(=O)[C@H](CCCCN)NC(=O)[C@H](CO)NC(=O)[C@H](Cc1ccc(O)cc1)NC(=O)[C@H](CC(=O)O)NC(=O)[C@H](CO)NC(=O)[C@@H](NC(=O)[C@H](Cc1ccccc1)NC(=O)[C@@H](NC(=O)CNC(=O)[C@H](CCC(N)=O)NC(=O)[C@H](CO)NC(=O)[C@@H](N)Cc1c[nH]cn1)[C@@H](C)O)[C@@H](C)O)C(C)C)C(=O)N[C@@H](CC(=O)O)C(=O)N[C@@H](CCC(=O)O)C(=O)O` [IUB75] (H-HSQGTFTSDYSKYLD[Aib]RRAQDFVQWLMDE-OH), in data set [2] (Figure 8, trend-line of degradation slopes), the “Difference in stability at six months between Asp28 and IUB75 (Δ1)” value was found to be 40%. Further, the “Stability relative to Asp28” value in data set [2] (same pH and ambient temperature, six month study) is “approximately twice as stable”. Moreover, the Total degradation entry in data set [2] (six months, ambient temperature, 1 mg/ml, 20 mM Tris, 0.1% SDS, pH 8.6) was “more than 20%”.
